These results are taken from ChEMBL document CHEMBL3822397, “Synthesis and bioevaluation of novel benzodipyranone derivatives as P-glycoprotein inhibitors for multidrug resistance reversal agents” (Eur J Med Chem, 2016).

Series [1] addresses T1, ATP-dependent translocase ABCB1 (Homo sapiens, UniProt P08183). Nature of the series: Inhibition of full length human ABCB1 expressed in Flp-In-293 cells at 5 uM incubated for 30 mins by calcein-AM uptake assay relative to control. The class given is cell-based. The conditions noted are these: 0.5 h.
Series [2] has as its target T1, ATP-dependent translocase ABCB1. Nature of the series: Inhibition of full length human ABCB1 expressed in Flp-In-293 cells assessed as potentiation of paclitaxel-induced cytotoxicity at 8 uM after 72 hrs by SRB assay relative to control. Type of series: cell-based.
The test system of series [3] is HEK293. Nature of the series: Potentiation of vincristine-induced cytotoxicity in Flp-In-293 cells assessed as reduction in vincristine IC50 at 10 uM after 72 hrs by SRB assay relative to control. The class given is functional, Homo sapiens. (In SRB staining, fixed cells bind dye roughly in proportion to their protein.)
Series [4] deals with HEK293. Nature of the series: Potentiation of vincristine-induced cytotoxicity in Flp-In-293 cells assessed as reduction in vincristine IC50 at 8 uM after 72 hrs by SRB assay relative to control. The class given is functional, Homo sapiens.
The subject of series [5] is HEK293. Nature of the series: Potentiation of doxorubicin-induced cytotoxicity in Flp-In-293 cells assessed as reduction in doxorubicin IC50 at 10 uM after 72 hrs by SRB assay relative to control. The class given is functional, Homo sapiens.
Series [6] has as its target T1, ATP-dependent translocase ABCB1. Nature of the series: Inhibition of full length human ABCB1 expressed in Flp-In-293 cells assessed as potentiation of vincristine-induced cytotoxicity at 8 uM after 72 hrs by SRB assay relative to control. The class given is cell-based.
Series [7] relates to HEK293. The series is described as follows: Potentiation of doxorubicin-induced cytotoxicity in Flp-In-293 cells assessed as reduction in doxorubicin IC50 at 8 uM after 72 hrs by SRB assay relative to control. Type of series: functional, Homo sapiens.
Series [8] concerns the target T1, ATP-dependent translocase ABCB1. The series is described as follows: Inhibition of full length human ABCB1 expressed in Flp-In-293 cells at 2.5 uM incubated for 30 mins by calcein-AM uptake assay relative to control. Type of series: cell-based. Conditions: 0.5 h.
Series [9] relates to HEK293. Nature of the series: Potentiation of paclitaxel-induced cytotoxicity in Flp-In-293 cells assessed as reduction in paclitaxel IC50 at 8 uM after 72 hrs by SRB assay relative to control. The class given is functional, Homo sapiens.
For series [10], the system named is HEK293. The series is described as follows: Downregulation of ABCB1 mRNA expression in Flp-In-293 cells transfected with full length human ABCB1 at 5 uM after 72 hrs by RT-PCR analysis. Type of series: functional, cell-based. Put shortly: (§1)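 ABCB1 mRNA measured after treating ABCB1/Flp-In-293 cells with test compounds for 72 hr. Data given as mean ± SE of three experiments, each in triplicate.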

Series [11] deals with T1, ATP-dependent translocase ABCB1. Nature of the series: Inhibition of full length human ABCB1 expressed in Flp-In-293 cells assessed as potentiation of paclitaxel-induced cytotoxicity at 10 uM after 72 hrs by SRB assay relative to control. Type of series: cell-based.
Series [12] has the same target. The series is described as follows: Inhibition of full length human ABCB1 expressed in Flp-In-293 cells assessed as potentiation of doxorubicin-induced cytotoxicity at 8 uM after 72 hrs by SRB assay relative to control. Type of series: cell-based.
Series [13] relates to HEK293. The series is described as follows: Potentiation of paclitaxel-induced cytotoxicity in Flp-In-293 cells assessed as reduction in paclitaxel IC50 at 10 uM after 72 hrs by SRB assay relative to control. Type of series: functional, Homo sapiens.
In series [14] the target is T1, ATP-dependent translocase ABCB1. Nature of the series: Inhibition of full length human ABCB1 expressed in Flp-In-293 cells assessed as potentiation of vincristine-induced cytotoxicity at 10 uM after 72 hrs by SRB assay relative to control. Type of series: cell-based.
For series [15] the target is unchanged. Nature of the series: Inhibition of full length human ABCB1 expressed in Flp-In-293 cells assessed as potentiation of doxorubicin-induced cytotoxicity at 10 uM after 72 hrs by SRB assay relative to control. Type of series: cell-based.
Series [16] can be described thus: Potentiation of vincristine-induced cytotoxicity in human HeLaS3 assessed as reduction in vincristine IC50 at 10 uM after 72 hrs by SRB assay relative to control. Type of series: functional, HeLa S3.
The target of series [17] is T1, ATP-dependent translocase ABCB1. Nature of the series: Inhibition of ABCB1 in human KBVIN cells assessed as potentiation of paclitaxel-induced cytotoxicity at 10 uM after 72 hrs by SRB assay relative to control. The class given is cell-based.
A short description of series [18]: Potentiation of vincristine-induced cytotoxicity in human HeLaS3 assessed as reduction in vincristine IC50 at 8 uM after 72 hrs by SRB assay relative to control. The class given is functional, HeLa S3.
Series [19] deals with T1, ATP-dependent translocase ABCB1. The series is described as follows: Inhibition of ABCB1 in human KBVIN cells assessed as potentiation of vincristine-induced cytotoxicity at 10 uM after 72 hrs by SRB assay relative to control. The class given is cell-based.
Series [20] shares this target. The series is described as follows: Inhibition of ABCB1 in human KBVIN cells assessed as potentiation of paclitaxel-induced cytotoxicity at 8 uM after 72 hrs by SRB assay relative to control. Type of series: cell-based.
Series [21] has the same target. Nature of the series: Inhibition of ABCB1 in human KBVIN cells assessed as potentiation of vincristine-induced cytotoxicity at 8 uM after 72 hrs by SRB assay relative to control. Type of series: cell-based.
The nature of series [22]: Potentiation of paclitaxel-induced cytotoxicity in human HeLaS3 assessed as reduction in paclitaxel IC50 at 8 uM after 72 hrs by SRB assay relative to control. Type of series: functional, HeLa S3.
A short description of series [23]: Potentiation of paclitaxel-induced cytotoxicity in human HeLaS3 assessed as reduction in paclitaxel IC50 at 10 uM after 72 hrs by SRB assay relative to control. The class given is functional, HeLa S3.
In series [24] the test system is HEK293. The series is described as follows: Effect on ABCB1 mRNA expression in Flp-In-293 cells at 5 uM after 72 hrs by RT-PCR analysis. The class given is ADME, cell-based. The conditions noted are these: human, flp-in-293, 72 h. Put shortly:
as §1

Each structure is given as a SMILES string. Activity calls are given as the source filed them. No cut-off for these calls is given here.

T1 sequence (P08183 whole entry): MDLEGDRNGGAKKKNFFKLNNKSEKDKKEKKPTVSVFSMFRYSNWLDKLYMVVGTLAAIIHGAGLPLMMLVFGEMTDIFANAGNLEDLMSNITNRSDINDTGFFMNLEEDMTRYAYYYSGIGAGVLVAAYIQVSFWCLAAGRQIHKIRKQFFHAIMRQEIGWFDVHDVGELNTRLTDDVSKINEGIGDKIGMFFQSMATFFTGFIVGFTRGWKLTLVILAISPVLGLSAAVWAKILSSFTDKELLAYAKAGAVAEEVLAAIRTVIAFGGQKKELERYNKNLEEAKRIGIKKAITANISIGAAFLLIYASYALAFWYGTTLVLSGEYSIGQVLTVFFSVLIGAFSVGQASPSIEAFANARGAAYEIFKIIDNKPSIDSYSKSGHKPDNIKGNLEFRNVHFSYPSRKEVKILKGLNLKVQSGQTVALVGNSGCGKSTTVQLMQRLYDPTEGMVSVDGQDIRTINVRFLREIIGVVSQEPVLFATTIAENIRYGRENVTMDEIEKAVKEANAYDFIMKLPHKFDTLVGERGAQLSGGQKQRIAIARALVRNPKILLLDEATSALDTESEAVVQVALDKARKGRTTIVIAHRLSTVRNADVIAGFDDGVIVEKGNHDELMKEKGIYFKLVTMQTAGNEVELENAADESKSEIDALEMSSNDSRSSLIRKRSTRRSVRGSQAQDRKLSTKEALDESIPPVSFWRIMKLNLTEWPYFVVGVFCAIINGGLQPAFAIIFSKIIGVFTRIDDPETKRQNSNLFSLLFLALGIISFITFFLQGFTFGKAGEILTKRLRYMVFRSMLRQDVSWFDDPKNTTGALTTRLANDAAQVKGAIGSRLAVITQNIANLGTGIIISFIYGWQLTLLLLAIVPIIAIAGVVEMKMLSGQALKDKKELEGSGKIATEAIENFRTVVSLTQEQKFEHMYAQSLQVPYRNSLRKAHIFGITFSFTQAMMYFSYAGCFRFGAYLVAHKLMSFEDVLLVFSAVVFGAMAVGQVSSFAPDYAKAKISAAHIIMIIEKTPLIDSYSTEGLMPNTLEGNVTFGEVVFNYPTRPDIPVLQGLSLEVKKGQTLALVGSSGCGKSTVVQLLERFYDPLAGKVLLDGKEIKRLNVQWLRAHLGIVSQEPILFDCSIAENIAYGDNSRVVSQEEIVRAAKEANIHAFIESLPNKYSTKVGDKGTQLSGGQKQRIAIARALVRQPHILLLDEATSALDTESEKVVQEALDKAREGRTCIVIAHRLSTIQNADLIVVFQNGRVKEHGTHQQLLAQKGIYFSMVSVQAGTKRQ

On to `COc1ccc(-c2coc3c(c(O)cc4occ(-c5ccc(OC)c(OC)c5)c(=O)c43)c2=O)cc1OC`, for which the “fold change (FC)” value in series [1] is recorded as 1.64; in series [2] it was 8.8; in [3] it was 8.2; in series [4], 7.8; in series [5], 1.3; in [6], 4.1. The “fold change (FC)” value is listed as 1.2 in [7]; 1.45 in [8]; 1 in series [9]; 9.5 in [11]; 1.5 in series [12]; 1.3 in series [13]. Besides, the “fold change (FC)” value in series [14] stood at 9.7; in series [15], 1.5. Also, the outcome in [10] was Active.
As to `Cc1cccc(-c2coc3c(c(O)cc4occ(-c5cccc(C)c5)c(=O)c43)c2=O)c1`, the “fold change (FC)” value is reported as 2.05 in series [1]; 10.8 in series [2]; 8.8 in [16]; 9.1 in series [3]; 23.1 in [17]; 7.8 in series [4]. Moreover, the “fold change (FC)” value in series [18] is given as 4.7; in series [5], 1.6; in series [19] it was 29.7; in [6] it was 15.6; in [7], 1.2; in [8], 1.58. Moreover, the “fold change (FC)” value in series [20] was found to be 19; in [9], 1.5; in [21] it was 7.4; in [11] it was 16.1; in series [22] it was 1.1; in [12], 1.4. Moreover, the “fold change (FC)” value in series [13] was found to be 1.8; in series [23], 1.4; in series [14], 21; in series [15], 1.6. Besides, in series [10], the outcome was Active.
On to `COc1ccc(-c2coc3c(c(O)cc4occ(-c5ccc(OC)cc5)c(=O)c43)c2=O)cc1`, for which the “fold change (FC)” value was 1.84 in series [1]; 2.1 in series [2]; 7.1 in series [3]; 6.6 in [4]; 2.1 in series [5]; 1.4 in series [6]. For the same compound, the “fold change (FC)” value in series [7] was 0.9; in series [8], 1.54; in [9], 2.7; in series [11], 8.2; in series [12] it was 1.6; in series [13], 4.2. Moreover, the entries for the “fold change (FC)” value in [14] and in [15] were 1.6 and 1.7, respectively. The Activity entry in [24] was “Non-toxic”. Also, the result in [10] was inactive.
